Assay results as given in PubChem BioAssay.
Inconclusive results are not listed.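 The calls were made as follows, unless noted: active = inhibition over a set limit, the all-compound mean plus 3 SD, in both replicate runs; inconclusive = over that limit in just one replicate run; inactive = at or under that limit in both runs.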

Experiments:
[1] = OD615 S. cerevisiae growth inhibition, permissive medium, pilot counter-assay, permissive growth control for S. cerevisiae lifespan shortening project (AID 705;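 active = growth inhibition above 25% in both replicates, a cutoff set 3 SD above the mean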); details: OD615, 24 h, at 10 µM, stronger effect = higher value
Summary of the method: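 System: S. cerevisiae with engineered DeaD lifespan system / Measured by: absorbance (optical density) at 615 nm / Read-out: reduction in yeast growth (OD615) / Times: 4 h cell pre-growth, 24 h exposure at 30 °C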

[2] = Restrictive medium S. cerevisiae growth inhibition, OD615, pilot screen of yeast lifespan reduction project, restrictive growth control (AID 706;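 active = growth inhibition above a set limit, 3 SD over mean compound inhibition, in both replicates, cut at about 43% in these data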;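 also: modified DeaD lifespan yeast strain shifted to restrictive glucose medium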); details: OD615, 48 h, at 10 µM, stronger effect = higher value
Summary of the method: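 System: Engineered S. cerevisiae DeaD strain | Buffer or medium: Glucose-based CSMM-D restrictive medium | Schedule: 4 h pre-incubation, 48 h exposure at 30 °C | Technique: Optical density at 615 nm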

[3] = viability gain of MRP-1-high H69AR cells under doxorubicin, pilot screen, MRP-1 activator project, CellTiter-Glo, duplicate (AID 807;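 active = viability increase at or above a cutoff of the median across tested compounds plus 3 SD, cut at about 8.5% in these data, passing the limit was not always enough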;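 also: compound pretreatment 18-22 h then 72 h combined with doxorubicin; 0% = doxorubicin alone and 100% = vehicle without doxorubicin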); details: H69AR viability with doxorubicin, CellTiter-Glo luminescence; at 10 µM; stronger effect = higher value
[4] = growth suppression of beta-catenin knockout HCT116, pilot screen, human colon tumor cells (AID 823;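 active = cell viability at or below a set limit in both duplicate runs, the limit being the all-compound median minus 4 SD, cut at about 23% in these data, passing the limit was not always enough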;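 also: 0% = wells killed by 20 µM Hyamine and 100% = untreated DMSO cell wells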); details: CellTiter-Glo, 60 h, at 10 µM, stronger effect = lower value
[5] = growth suppression of PTEN-deleted HCT116, pilot screen, cell-based, HCT116 clonal line, CellTiter-Glo (AID 824;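 active = viability at or below 27.92% in each of two runs, the all-compound median minus 4 SD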;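 also: 0% = 20 µM Hyamine control and 100% = vehicle cell control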); details: 60 h, at 10 µM, stronger effect = lower value
[6] = inhibitors of the yeast RAM network, pilot screen, dse1pr::URA3 reporter, 5-FOA selection (AID 869);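 also: 0% = DMSO wells with no growth and 100% = 10 µM 1-NA-PP1 with full growth; RAM network block rescues cells from 5-FOA so hits raise OD615 growth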; details: S. cerevisiae dse1pr::URA3 5-FOA growth, OD615, 2 d; at 10 µM; stronger effect = higher value; strain carries analog-sensitive mutant Cbk1 kinase
[7] = RAM signaling pathway blockade in yeast – S. cerevisiae, Pdr1DBD-CYC8 efflux-inhibited sensitized strain, primary screen (AID 1298;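 active = RAM network inhibition above 8.4% in each of two replicates, 3 SD over the compound average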;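 also: 0% = DMSO untreated cells without growth and 100% = 10 µM 1-NA-PP1 full growth; higher means more yeast growth rescued from 5-FOA killing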); details: S. cerevisiae cbk1-as DSE1-URA3 strain, 5-FOA growth OD615, 2 d; at 50 µM; stronger effect = higher value

COC(=O)c1ccc2c(c1)N(Cc1cc(C)ccc1C)C(=O)c1ccccc1S2=O (configuration not stated)
inactive: growth inhibition [1] -0.815% | growth inhibition [2] -2.77% | viability increase [3] -2.53% | viability [4] 96.8% | viability [5] 91.9% | inhibition [6] 0.92% | RAM network inhibition [7] 3.53%

C#CCn1c(=NC(=O)c2cccs2)sc2cccc(OC)c21
inactive: growth inhibition [1] -11.2% | growth inhibition [2] -16.3% | viability increase [3] -3.51% | viability [4] 79.6% | viability [5] 73.9% | inhibition [6] 3.34% | RAM network inhibition [7] 7.2%

O=C(NC1=NCCS1)C1CC2CCC1C2 (configuration not stated)
inactive: growth inhibition [1] 7.66% | growth inhibition [2] 6.69% | viability increase [3] -2.34% | viability [4] 99.1% | viability [5] 97.1% | inhibition [6] 1.96% | RAM network inhibition [7] 3.02%

Cc1ccc(N2CC(C(=O)Nc3cccc(F)c3)CC2=O)cc1 (configuration not stated)
inactive: growth inhibition [1] -13.3% | growth inhibition [2] -5.71% | viability increase [3] 0.09% | viability [4] 90.6% | viability [5] 103% | inhibition [6] -0.185% | RAM network inhibition [7] 8.04%

COc1ccc(C)c2sc(=NC(=O)C(C)C)n(C)c12
inactive: growth inhibition [1] -6.53% | growth inhibition [2] 2.31% | viability increase [3] -3.89% | viability [4] 90% | viability [5] 92.4% | inhibition [6] 3.1% | RAM network inhibition [7] 6.3%

CCOC(=O)Cn1c(C)cc(=O)c2cccc(C)c21
inactive: growth inhibition [1] -19.8% | growth inhibition [2] -12.9% | viability increase [3] 0.49% | viability [4] 92% | viability [5] 96.9% | inhibition [6] 0.035% | RAM network inhibition [7] 1.15%

CCCCN1C(=O)C(O)(CC(=O)c2ccccc2OC)c2ccccc21 (configuration not stated)
inactive: growth inhibition [1] -13.7% | growth inhibition [2] -5.6% | viability increase [3] -3.31% | viability [4] 79.6% | viability [5] 89.5% | inhibition [6] 1.89% | RAM network inhibition [7] 2.02%

CC1CC(C(O)c2ccccn2)C(=O)C(C(O)c2ccccn2)C1 (configuration not stated)
inactive: growth inhibition [1] 9.67% | growth inhibition [2] -1.25% | viability increase [3] -3.28% | viability [4] 97.8% | viability [5] 90.3% | inhibition [6] 0.35% | RAM network inhibition [7] -0.58%

Cc1ccc2cc(-c3noc(C4CCCO4)n3)c(=O)[nH]c2c1 (configuration not stated)
inactive: growth inhibition [1] -12.5% | growth inhibition [2] -7.12% | viability increase [3] -0.44% | viability [4] 108% | viability [5] 100% | inhibition [6] 0.82% | RAM network inhibition [7] 4.44%

c1cnn(-c2nc(N3CCOCC3)nc(N3CCOCC3)n2)c1
inactive: growth inhibition [1] 0.06% | growth inhibition [2] 7.23% | viability increase [3] -5.18% | viability [4] 67.1% | viability [5] 72.9% | inhibition [6] 1.96% | RAM network inhibition [7] -2.04%

Cc1ccc2c(c1)c1c(n2CC(O)Cn2c(C)nc3ccccc32)C(=O)CCC1 (configuration not stated)
inactive: growth inhibition [1] -7.12% | growth inhibition [2] -1.9% | viability increase [3] -0.7% | viability [4] 59.2% | viability [5] 62.2% | inhibition [6] 2.33% | RAM network inhibition [7] 7.19%

COc1ccc(NC(=O)C2CCN(S(=O)(=O)c3cccnc3)CC2)cc1Cl
inactive: growth inhibition [1] -8.66% | growth inhibition [2] -13.1% | viability increase [3] -3.56% | viability [4] 97.3% | viability [5] 100% | inhibition [6] 1.77% | RAM network inhibition [7] 2.55%

CCOC(=O)C1Cn2c(nc3c(c2=O)C(C)(C)Cc2ccccc2-3)S1 (configuration not stated)
inactive: growth inhibition [1] -1.77% | growth inhibition [2] 2.82% | viability increase [3] 0.36% | viability [4] 90.2% | viability [5] 88.5% | inhibition [6] 3.48% | RAM network inhibition [7] 8.31%

CCOC(=O)N1CCN(C(=O)CS(=O)Cc2nc(-c3cccc(C)c3)oc2C)CC1 (configuration not stated)
inactive: growth inhibition [1] -10.5% | growth inhibition [2] -16.8% | viability increase [3] -1.34% | viability [4] 104% | viability [5] 100% | inhibition [6] 1.69% | RAM network inhibition [7] 1.11%

COc1cc(C2N(c3ccc(Cl)cc3)C(=O)C3CCCN32)cc(OC)c1OC (configuration not stated)
inactive: growth inhibition [1] -6.9% | growth inhibition [2] -0.835% | viability increase [3] -2.09% | viability [4] 101% | viability [5] 97.6% | inhibition [6] 2.28% | RAM network inhibition [7] 0.21%

COc1cc2c(cc1OC)CN(S(C)(=O)=O)CC2
inactive: growth inhibition [1] -0.905% | growth inhibition [2] -20.7% | viability increase [3] -2.27% | viability [4] 110% | viability [5] 94.7% | inhibition [6] 1.33% | RAM network inhibition [7] 1.26%

COCCn1c(=O)[nH]c2cc(C(=O)NCC3CCCO3)ccc2c1=O (configuration not stated)
inactive: growth inhibition [1] -6.33% | growth inhibition [2] -1.18% | viability increase [3] -0.04% | viability [4] 100% | viability [5] 95.2% | inhibition [6] 1.23% | RAM network inhibition [7] 1.45%

COc1cc(OC)cc(-c2cc3nc(C)c(CCC(=O)O)c(C)n3n2)c1
inactive: growth inhibition [1] 0.5% | growth inhibition [2] -1.06% | viability increase [3] -2.31% | viability [4] 96.6% | viability [5] 96.6% | inhibition [6] 0.805% | RAM network inhibition [7] 1.56%

Cn1c(SCC(=O)Nc2cccc(F)c2)nnc1-c1cccnc1
inactive: growth inhibition [1] -4.63% | growth inhibition [2] -4.04% | viability increase [3] 0.87% | viability [4] 105% | viability [5] 104% | inhibition [6] 0.035% | RAM network inhibition [7] 3.15%

CCc1nnc(NC(=O)C2Cc3ccccc3C(=O)O2)s1 (configuration not stated)
inactive: growth inhibition [1] -13.9% | growth inhibition [2] -14.9% | viability increase [3] 1.66% | viability [4] 102% | viability [5] 104% | inhibition [6] 1.32% | RAM network inhibition [7] 5.85%

O=C(c1ccccc1S(=O)(=O)NCc1ccccc1)N1CCCC1
inactive: growth inhibition [1] -12% | growth inhibition [2] -20.3% | viability increase [3] -0.09% | viability [4] 110% | viability [5] 98% | inhibition [6] 1.66% | RAM network inhibition [7] 3.93%

O=C(NC1CCS(=O)(=O)C1)c1ccccc1C(=O)c1ccccc1 (configuration not stated)
inactive: growth inhibition [1] -15.2% | growth inhibition [2] -9.07% | viability increase [3] -0.35% | viability [4] 102% | viability [5] 99.1% | inhibition [6] 2.46% | RAM network inhibition [7] 9.61%

CC(=O)/C(C(=N)N1CCN(C(c2ccccc2)c2ccccc2)CC1)=C(\C)O
inactive: growth inhibition [1] -2.42% | growth inhibition [2] -7.72% | viability increase [3] -2.93% | viability [4] 102% | viability [5] 91.2% | inhibition [6] -0.395% | RAM network inhibition [7] 2.41%

Nc1ccc2nc3n(c(=O)c2c1)CCC3
inactive: growth inhibition [1] -2.62% | growth inhibition [2] 4.83% | viability increase [3] 1.87% | viability [4] 104% | viability [5] 108% | inhibition [6] 1.44% | RAM network inhibition [7] 3.92%

CCN(CC)CCN1C(=O)C2C3c4ccccc4C(c4ccccc43)C2C1=O (configuration not stated)
inactive: growth inhibition [1] -2.27% | growth inhibition [2] -2.01% | viability increase [3] -2.46% | viability [4] 96.5% | viability [5] 95.4% | inhibition [6] 0.035% | RAM network inhibition [7] 1.71%

O=C(CSc1nc2ccccc2o1)NCc1ccco1
inactive: growth inhibition [1] -11.6% | growth inhibition [2] -16% | viability increase [3] -3.53% | viability [4] 102% | viability [5] 98% | inhibition [6] 0.97% | RAM network inhibition [7] 5.5%

CCCC(=O)NC(C)c1nc2ccccc2n1CC (configuration not stated)
inactive: growth inhibition [1] -0.24% | growth inhibition [2] 4.37% | viability increase [3] 0.02% | viability [4] 97% | viability [5] 94.4% | inhibition [6] 0.97% | RAM network inhibition [7] 2.35%

O=C(O)CCC(=O)N1CCc2cc(S(=O)(=O)N3CCN(c4ccc(F)cc4)CC3)ccc21
inactive: growth inhibition [1] -4.08% | growth inhibition [2] 6.97% | viability increase [3] -1.31% | viability [4] 97.4% | viability [5] 99% | inhibition [6] 1.94% | RAM network inhibition [7] 4.17%

COc1ccc(C(=O)NCC23C=CC(O2)C2C(=O)N(Cc4ccccc4)C(=O)C23)cc1 (configuration not stated)
inactive: growth inhibition [1] -5.3% | growth inhibition [2] 13.4% | viability increase [3] -0.77% | viability [4] 85.1% | viability [5] 88.8% | inhibition [6] 2.19% | RAM network inhibition [7] 3.67%

COc1ccccc1-c1nc2n(n1)C(c1ccccc1Cl)C(C(N)=O)=C(C)N2 (configuration not stated)
inactive: growth inhibition [1] -11.6% | growth inhibition [2] -6.96% | viability increase [3] -6.22% | viability [4] 91% | viability [5] 85.9% | inhibition [6] -0.085% | RAM network inhibition [7] -1.52%

O=C(O)C1C2C=CC(C2)C1C(=O)NCCc1cccc(Cl)c1 (configuration not stated)
inactive: growth inhibition [1] -2.6% | growth inhibition [2] 3.11% | viability increase [3] -1.41% | viability [4] 104% | viability [5] 94.7% | inhibition [6] 0.045% | RAM network inhibition [7] 2.92%

CC(=O)c1c(C)oc(C)c1CSCc1ccc(C(=O)O)o1
inactive: growth inhibition [1] -4.54% | growth inhibition [2] 0.22% | viability increase [3] -2.16% | viability [4] 95.7% | viability [5] 97.9% | inhibition [6] 0.665% | RAM network inhibition [7] 3.55%

Cc1cccc(OCc2nnc(SCC(=O)Nc3ccc(C)c(C)c3)o2)c1
inactive: growth inhibition [1] -5.54% | growth inhibition [2] 1.43% | viability increase [3] -2.67% | viability [4] 102% | viability [5] 94.2% | inhibition [6] 4.2% | RAM network inhibition [7] 1.73%

N=c1n(-c2ccccc2)c(O)cc(=O)n1-c1ccccc1
inactive: growth inhibition [1] -1.26% | growth inhibition [2] 1.77% | viability increase [3] 0.05% | viability [4] 98.1% | viability [5] 99.5% | inhibition [6] 0.73% | RAM network inhibition [7] 6.52%

O=C(C1CCCCC1)N1CCN(c2ncccn2)CC1
inactive: growth inhibition [1] -3.77% | growth inhibition [2] -0.05% | viability increase [3] 0.21% | viability [4] 101% | viability [5] 102% | inhibition [6] 1.31% | RAM network inhibition [7] 2.41%

NC(=O)c1ccsc1NC(=O)c1cccs1
inactive: growth inhibition [1] -5% | growth inhibition [2] -5.65% | viability increase [3] -2.23% | viability [4] 104% | viability [5] 92.8% | inhibition [6] 1.59% | RAM network inhibition [7] 0.37%
